Positions count from the first letter of the chain named. Entries after “also recorded” stand apart in the source; their conditions may differ.

Consider two molecules from paper PMC3996483 (Scientific Reports, 2014).

Series [1] addresses T1, NS5A^33–202 domain 1, HCV genotype 1b (con1) (Hepatitis C virus genotype 1b, UniProt Q9WMX2).
T1 sequence (Q9WMX2 2005-2174): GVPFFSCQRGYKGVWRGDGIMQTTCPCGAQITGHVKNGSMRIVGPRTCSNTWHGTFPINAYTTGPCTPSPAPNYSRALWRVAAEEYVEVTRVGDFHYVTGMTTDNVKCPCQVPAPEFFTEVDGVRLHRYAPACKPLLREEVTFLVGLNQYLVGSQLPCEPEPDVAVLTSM
Briefly: MST binding assay, NS5A domain 1 residues 33–202. In short, it runs like this:
(§1)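 Recombinant HCV 1b (con1) NS5A was expressed with a 6-His/TEV tag, Ni- and size-exclusion purified, and the tag cleaved. Ligand: 16-step 2–4-fold dilutions. Capillaries were heated at 40% laser for 30 s, then cooled 5 s. Fnorm normalised to baseline and maximum; KD by mass-action fit; ≥3 replicates.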

Series [2] concerns the target T2, L31V NS5A^26–202, HCV genotype 1b (con1) (Hepatitis C virus genotype 1b, UniProt Q9WMX2, L2003V).
T2 sequence (Q9WMX2 1998-2174 L2003V): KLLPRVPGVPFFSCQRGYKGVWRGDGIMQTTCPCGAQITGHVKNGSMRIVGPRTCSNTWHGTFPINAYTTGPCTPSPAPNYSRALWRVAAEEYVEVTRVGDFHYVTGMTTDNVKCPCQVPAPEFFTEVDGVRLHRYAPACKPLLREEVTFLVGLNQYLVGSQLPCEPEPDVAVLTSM
Briefly: MST binding assay, L31V resistance mutant.

For series [3], the system named is HCV genotype 1a. Conditions: cited from earlier work.
The test system of series [4] is Y93H NS5A^33–202, HCV genotype 1b (con1). Briefly: MST binding assay, Y93H resistance mutant. Further details: species or system Hepatitis C virus. Conditions: MST in vitro assay, Y93H NS5A^33–202 vs NS5A^33–202.
Series [5] deals with T3, Y93H NS5A^33–202, HCV genotype 1b (con1) (Hepatitis C virus genotype 1b, UniProt Q9WMX2, Y2065H).
T3 sequence (Q9WMX2 2005-2174 Y2065H): T1 sequence (Q9WMX2 2005-2174) with Y61H
Briefly: MST binding assay, Y93H resistance mutant.

The subject of series [6] is HCV genotype 2a (J6). The conditions noted are these: cited from earlier work.
In series [7] the test system is HCV replicon (NS5A genotypes and subtypes). The conditions noted are these: cited from earlier work.
Series [8] has as its target T1, NS5A^33–202 domain 1, HCV genotype 1b (con1). Briefly: SEC-MALLS analysis of NS5A oligomerisation state. The conditions noted are these: NS5A^33–202 alone 39 ± 5 kDa (dimer), dimerisation state not affected. In short, it runs like this: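 Multi-angle laser light scattering was run in batch mode (0.1 ml/min) and after size-exclusion (0.35 ml/min). Protein was run at 0.3–4 mg/ml with refractive-index detection and dn/dc 0.185; BSA served as control. Weight-average molar mass was taken from all points.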

Series [9] concerns the target T4, NS5A^26–202 domain 1, HCV genotype 1b (con1) (Hepatitis C virus genotype 1b, UniProt Q9WMX2).
T4 sequence (Q9WMX2 1998-2174): T2 sequence (Q9WMX2 1998-2174 L2003V) with V6L
The experiment in a line: MST binding assay, NS5A domain 1 residues 26–202. The procedure, abridged: as §1

Series [10] concerns HCV genotype 3a (S52). Conditions: cited from earlier work.
Series [11] has as its system HCV genotype 1b (con1). The conditions noted are these: cited from earlier work.
The nature of series [12]: Solubility. Type of series: physicochemical. The conditions noted are these: pH 7, aqueous buffer.
Series [13] concerns the molecule itself. Briefly: SEC-MALS.

As to `COC(=O)N[C@H](C(=O)N1CCC[C@H]1c1nc(-c2ccc(-c3ccc(-c4c[nH]c([C@@H]5CCCN5C(=O)[C@@H](NC(=O)OC)C(C)C)n4)cc3)cc2)c[nH]1)C(C)C` [BMS-790052, daclatasvir], the Kd in series [1] is 8 ± 3 nM; in [5] it was over 500 nM; in [9], 210 ± 46 nM. The “Compound binding after incubation of NS5A with excess 5rU” value in series [1] (MST, NS5A^33–202 incubated with 100-fold excess 5rU prior to adding compound) is reported as “eliminated binding”. Besides, in series [2], the “KD / binding (in words)” value is listed as “did not show any detectable binding; also recorded: no detectable binding”. Moreover, the “decrease in EC50 by Y93H/C resistance mutation” value is recorded as 220 fold in [3] (genotype 1a (H77), Y93H/C); 143 fold in series [6] (Y93H/C); 2,111 fold in [10] (Y93H/C); ~ 5 fold in series [11] (replicon, Y93H/C). Besides, the EC50 in [3] (replicon, genotype 1a (J1)) is 1.1 nM; in series [6] (replicon), 14 nM; in [7] (replicon, most genotypes and subtypes), 0.002 to 0.15 nM; in series [10] (replicon), 0.9 nM. Also, the “decrease in KD (binding), Y93H versus wild type” value in series [4] was over 50 fold. Further, the “resistance conferred by L31V/M/F mutations” value in [7] (NS5A L31V/M/F) is reported as 23- to 3,350 fold. The “resistance conferred by Y93H/N/C mutations” value in series [7] (NS5A Y93H/N/C) was 19- to 47,000 fold. The “average molecular weight of NS5A^33–202 after addition of substance” value in [8] came to 41 ± 7 kDa. Moreover, the “resistance conferred by L31V mutation” value in series [11] (replicon assays, L31V) is 23 fold. In series [12], this molecule returned a solubility of under 1.6 µg/mL.

B1: HCV genotype 1b (con1) NS5A domain 1, residues 33–202 (domain or fragment, Hepatitis C virus genotype 1b (con1), UniProt Q9WMX2 2005-2174, looked up)
chain: T1 sequence (Q9WMX2 2005-2174)
Turning to B1, in [13], the “stoichiometry N” value was 2.

By Kd is commonly meant the constant that tells how readily two partners part at equilibrium. The low end stands for higher affinity, the high end for lower affinity. A word on the EC50: it is the concentration that produces a half-maximal response. The term solubility denotes the dissolved amount per volume that the medium holds. A word on the stoichiometry N: it is the number of molecules, sites or subunits per partner or assembly.
